Assay results published in EPA's CvTdb concentration-time database.

How the values were obtained:
[1] = test system: human; test: concentration in blood after dosing; conditions: dosed: phenacetin, 250 mg, iv, male
Outline: (§1)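 Concentration-versus-time or amount-versus-time points were compiled from published in vivo toxicokinetic studies and from two structured collections. The studies were found by PubMed searching, classifier screening and manual review. Points were mostly digitised from plot screenshots with WebPlotDigitizer, otherwise copied from tables, and kept in the reported units. Dose, route, subject details and medium were curated by hand from each paper, and sampling and analytical methods follow each source and were often unreported.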

[2] = test system: human; test: concentration in blood after dosing; conditions: dosed: phenacetin, 1 g, oral, male
Outline: as §1

[3] = test system: human; test: concentration in blood after dosing; conditions: 40 min; dosed: phenacetin; 0.25 g; oral; male
Outline: as §1

[4] = test system: human; test: concentration in blood after dosing; conditions: dosed: phenacetin, 250 mg, iv, male; remark: listed apart in the source
Outline: as §1

[5] = test system: human; test: concentration in blood after dosing; conditions: dosed: phenacetin, 250 mg, iv, male; remark: listed apart in the source
Outline: as §1

[6] = test system: human; test: concentration in blood after dosing; conditions: dosed: phenacetin, 250 mg, iv, male; remark: listed apart in the source
Outline: as §1

[7] = test system: human; test: concentration in blood after dosing; conditions: dosed: phenacetin, 1 g, oral, male; remark: listed apart in the source
Outline: as §1

[8] = test system: human; test: concentration in blood after dosing; conditions: dosed: phenacetin, 250 mg, iv, male; remark: listed apart in the source
Outline: as §1

[9] = test system: human; test: concentration in blood after dosing; conditions: dosed: phenacetin, male
Outline: as §1

[10] = test system: dog; test: concentration in plasma after dosing; conditions: dosed: phenacetin, 1 mg/kg, iv, duration: 5 min, male, beagle
Outline: as §1

[11] = test system: rat; test: concentration in plasma after dosing; conditions: dosed: phenacetin, oral

CCOc1ccc(NC(C)=O)cc1 [phenacetin]
Conditions	concentration in blood [ng/mL]	concentration in plasma [ng/mL]
[1], 1 h	640	–
[1], 1.5 h	460	–
[1], 2 h	430	–
[1], 3 h	220	–
[1], 10 min	2610	–
[1], 20 min	1770	–
[1], 40 min	940	–
[2], 4 h	2120	–
[2], 5 h	670	–
[4], 1 h	1540	–
[4], 1.5 h	1010	–
[4], 2 h	690	–
[4], 3 h	180	–
[4], 10 min	3420	–
[4], 20 min	2620	–
[4], 40 min	1890	–
[5], 1 h	920	–
[5], 1.5 h	820	–
[5], 2 h	590	–
[5], 3 h	330	–
[5], 4 h	150	–
[5], 10 min	3060	–
[5], 20 min	2090	–
[5], 40 min	1180	–
[6], 1 h	660	–
[6], 1.5 h	500	–
[6], 2 h	210	–
[6], 3 h	80	–
[6], 10 min	1860	–
[6], 20 min	1080	–
[6], 40 min	980	–
[7], 1 h	4600	–
[7], 1.5 h	1220	–
[7], 2 h	750	–
[7], 3 h	360	–
[7], 4 h	330	–
[7], 5 h	190	–
[7], 20 min	300	–
[7], 40 min	4510	–
[8], 1 h	740	–
[8], 1.5 h	310	–
[8], 2 h	190	–
[8], 3 h	80	–
[8], 10 min	2920	–
[8], 20 min	1910	–
[8], 40 min	1090	–
[10], 0.2422 h	–	1250
[10], 0.3263 h	–	884
[10], 0.4969 h	–	529
[10], 1.165 h	–	136
[10], 1.67 h	–	63.4
[10], 2.162 h	–	32.4
[10], 3.172 h	–	13.5

Conditions	concentration in blood [ng/mL]
[3]	230

Conditions	concentration in blood [ng/mL]	concentration in plasma [µM]
[9], 1 h, 0.25 g, oral	180	–
[9], 1 h, 1 g, oral	2750	–
[9], 1 h, 250 mg, iv	670	–
[9], 1.5 h, 1 g, oral	3360	–
[9], 1.5 h, 250 mg, iv	510	–
[9], 2 h, 1 g, oral	1880	–
[9], 2 h, 250 mg, iv	370	–
[9], 3 h, 1 g, oral	820	–
[9], 3 h, 250 mg, iv	240	–
[9], 4 h, 1 g, oral	530	–
[9], 4 h, 250 mg, iv	130	–
[9], 5 h, 1 g, oral	410	–
[9], 10 min, 250 mg, iv	2670	–
[9], 20 min, 0.25 g, oral	340	–
[9], 20 min, 250 mg, iv	1260	–
[9], 40 min, 0.25 g, oral	310	–
[9], 40 min, 250 mg, iv	910	–
[11], 0.25 h, 250 mg/kg, Wistar	–	129
[11], 0.5 h, 250 mg/kg, Wistar	–	105
[11], 1 h, 250 mg/kg, Wistar	–	92.6
[11], 2 h, 250 mg/kg, Wistar	–	11.5
[11], 3 h, 250 mg/kg, Wistar	–	1.59

[11], male, Sprague Dawley
Conditions	concentration in plasma [ng/mL]
0.1117 h, 360 mg/kg	14500
0.193 h, 360 mg/kg	24300
0.249 h, 10 mg/kg	2910
0.2743 h, 360 mg/kg	30300
0.5079 h, 360 mg/kg	28500
0.772 h, 360 mg/kg	25500
0.9929 h, 10 mg/kg	193
1.006 h, 360 mg/kg	23900
1.524 h, 360 mg/kg	14300
1.985 h, 10 mg/kg	34.3
2.022 h, 360 mg/kg	11300
3.99 h, 10 mg/kg	12.9
4.033 h, 360 mg/kg	4510
5.995 h, 10 mg/kg	8.58
7.985 h, 10 mg/kg	8.58
8.005 h, 360 mg/kg	913
11.99 h, 360 mg/kg	171
268 s, 10 mg/kg	893
